pIC50, pKd: −log10 of the molar value.
Columns and labels:
[1] = target: T1, Bromodomain-containing protein 4 (Homo sapiens, UniProt O60885); assay: Inhibition of His6FLAG-tagged BRD4-BD1 expressed in Escherichia coli assessed as change in melting temperature at 100 uM by thermal shift assay
Summary of the method: (§1)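 Thermal melt: protein heated with or without 100 μM compound, at least duplicate; Sypro orange at 1:1000 in PBS with 10% glycerol; ramp 1 °C/min, fluorescence read every 0.5 °C; ΔTm reported.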

[2] = target: T2, Bromodomain-containing protein 3 (Homo sapiens, UniProt Q15059); assay: Inhibition of His6FLAG-tagged BRD3-BD12 expressed in Escherichia coli assessed as change in melting temperature at 100 uM by thermal shift assay; summary of the method: as §1
Target sequence in this assay (Q15059 2-726 limits assumed): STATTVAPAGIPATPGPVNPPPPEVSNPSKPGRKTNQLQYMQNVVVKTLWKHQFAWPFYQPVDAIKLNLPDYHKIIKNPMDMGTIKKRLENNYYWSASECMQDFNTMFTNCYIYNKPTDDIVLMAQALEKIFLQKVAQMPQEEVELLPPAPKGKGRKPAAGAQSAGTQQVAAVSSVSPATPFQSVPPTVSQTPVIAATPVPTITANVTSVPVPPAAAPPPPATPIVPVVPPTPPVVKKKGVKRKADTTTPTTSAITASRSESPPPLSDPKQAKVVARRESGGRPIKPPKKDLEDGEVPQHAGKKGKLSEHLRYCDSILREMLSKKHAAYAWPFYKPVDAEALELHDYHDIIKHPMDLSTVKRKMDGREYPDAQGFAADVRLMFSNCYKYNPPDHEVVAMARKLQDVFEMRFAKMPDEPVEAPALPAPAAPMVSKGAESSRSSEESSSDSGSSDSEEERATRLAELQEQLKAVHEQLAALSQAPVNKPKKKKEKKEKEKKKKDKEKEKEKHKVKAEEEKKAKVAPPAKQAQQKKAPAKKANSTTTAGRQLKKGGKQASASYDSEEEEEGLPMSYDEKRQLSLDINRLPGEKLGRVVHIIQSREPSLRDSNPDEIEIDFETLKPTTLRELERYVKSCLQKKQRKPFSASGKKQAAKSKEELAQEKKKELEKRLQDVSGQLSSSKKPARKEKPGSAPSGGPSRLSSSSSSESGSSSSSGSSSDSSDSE

[3] = target: T3, Bromodomain-containing protein 2 (Homo sapiens, UniProt P25440); assay: Inhibition of His6FLAG-tagged BRD2-BD12 expressed in Escherichia coli assessed as change in melting temperature at 100 uM by thermal shift assay; summary of the method: as §1
Target sequence in this assay (P25440 whole entry, looked up): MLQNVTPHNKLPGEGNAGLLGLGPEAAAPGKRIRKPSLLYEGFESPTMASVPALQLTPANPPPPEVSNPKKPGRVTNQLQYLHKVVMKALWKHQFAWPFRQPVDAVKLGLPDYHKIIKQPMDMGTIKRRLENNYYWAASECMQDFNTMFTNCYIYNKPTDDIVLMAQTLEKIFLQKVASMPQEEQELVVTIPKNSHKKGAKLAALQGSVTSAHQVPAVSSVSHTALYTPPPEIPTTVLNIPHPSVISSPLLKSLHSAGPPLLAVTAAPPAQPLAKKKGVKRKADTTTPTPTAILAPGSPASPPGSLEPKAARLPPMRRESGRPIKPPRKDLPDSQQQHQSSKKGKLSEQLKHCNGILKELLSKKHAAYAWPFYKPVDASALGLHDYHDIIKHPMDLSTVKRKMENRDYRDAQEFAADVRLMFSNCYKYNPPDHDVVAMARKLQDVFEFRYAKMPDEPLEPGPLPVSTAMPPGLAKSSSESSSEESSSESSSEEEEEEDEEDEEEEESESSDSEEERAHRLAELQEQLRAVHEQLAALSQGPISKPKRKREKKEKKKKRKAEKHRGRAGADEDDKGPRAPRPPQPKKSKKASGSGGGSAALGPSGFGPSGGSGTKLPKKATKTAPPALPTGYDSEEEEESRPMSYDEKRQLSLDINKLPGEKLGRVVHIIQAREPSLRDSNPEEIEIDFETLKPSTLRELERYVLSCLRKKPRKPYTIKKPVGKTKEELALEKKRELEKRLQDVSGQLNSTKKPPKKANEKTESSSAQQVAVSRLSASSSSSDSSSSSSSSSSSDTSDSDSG

[4] = target: T3, Bromodomain-containing protein 2; assay: Inhibition of His6FLAG-tagged BRD2-BD1 expressed in Escherichia coli assessed as change in melting temperature at 100 uM by thermal shift assay; summary of the method: as §1
Target sequence in this assay (P25440 whole entry, looked up): as above

[5] = target: T4, Bromodomain-containing protein 1 (Homo sapiens) (UniProt O95696); assay: Inhibition of His6FLAG-tagged BRD1 expressed in Escherichia coli assessed as change in melting temperature at 100 uM by thermal shift assay; summary of the method: as §1
T4 sequence (whole entry): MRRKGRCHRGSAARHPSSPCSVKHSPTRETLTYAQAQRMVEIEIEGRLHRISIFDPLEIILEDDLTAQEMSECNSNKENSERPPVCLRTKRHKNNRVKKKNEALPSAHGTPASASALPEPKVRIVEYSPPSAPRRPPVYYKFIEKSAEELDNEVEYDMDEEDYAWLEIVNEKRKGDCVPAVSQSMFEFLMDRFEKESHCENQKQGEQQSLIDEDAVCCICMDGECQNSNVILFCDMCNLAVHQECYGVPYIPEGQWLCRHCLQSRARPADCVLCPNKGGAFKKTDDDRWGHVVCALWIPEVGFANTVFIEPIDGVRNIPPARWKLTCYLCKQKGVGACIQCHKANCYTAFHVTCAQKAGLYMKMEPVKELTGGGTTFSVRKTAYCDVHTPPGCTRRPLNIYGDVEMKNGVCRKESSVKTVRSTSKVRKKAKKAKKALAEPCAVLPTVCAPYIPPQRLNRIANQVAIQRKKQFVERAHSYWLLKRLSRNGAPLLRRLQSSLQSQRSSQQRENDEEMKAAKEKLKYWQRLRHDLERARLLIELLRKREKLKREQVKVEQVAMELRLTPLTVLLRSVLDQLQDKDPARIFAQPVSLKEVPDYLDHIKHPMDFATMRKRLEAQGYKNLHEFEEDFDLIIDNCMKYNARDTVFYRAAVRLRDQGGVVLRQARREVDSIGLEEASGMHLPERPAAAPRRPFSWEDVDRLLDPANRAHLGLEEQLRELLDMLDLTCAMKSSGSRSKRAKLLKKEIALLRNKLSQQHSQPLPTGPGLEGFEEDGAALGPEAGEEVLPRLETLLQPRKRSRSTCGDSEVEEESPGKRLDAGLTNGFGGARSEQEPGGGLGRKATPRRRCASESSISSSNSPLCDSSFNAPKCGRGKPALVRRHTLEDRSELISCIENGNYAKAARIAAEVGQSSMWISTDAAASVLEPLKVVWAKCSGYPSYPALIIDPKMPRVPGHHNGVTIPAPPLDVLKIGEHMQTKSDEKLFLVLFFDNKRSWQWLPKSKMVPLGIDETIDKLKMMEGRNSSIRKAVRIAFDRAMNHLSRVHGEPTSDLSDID

[6] = target: T1, Bromodomain-containing protein 4; assay: Inhibition of His6FLAG-tagged BRD4-BD12 expressed in Escherichia coli assessed as change in melting temperature at 100 uM by thermal shift assay; summary of the method: as §1
[7] = tested on: PBMC; assay: Antiinflammatory activity in human PBMC assessed as inhibition of LPS-induced IL6 production after 18 to 24 hrs by ELISA; format: functional, cell-based
[8] = tested on: PBMC; assay: Antiinflammatory activity in human PBMC assessed as inhibition of LPS-induced TNFalpha production after 18 to 24 hrs by ELISA; format: functional, cell-based
[9] = tested on: Blood; assay: Antiinflammatory activity in human whole blood assessed as inhibition of LPS-induced TNFalpha production after 18 to 24 hrs by ELISA; format: functional, tissue-based
[10] = target: T3, Bromodomain-containing protein 2; assay: Inhibition of His6-tagged BRD2 expressed in Escherichia coli assessed as inhibition of binding to SGRG-K(Ac)-GG-K(Ac)-GLG-K(Ac)-GGA-K(Ac)-RHGSGSK-biotin after 1 hr by TR-FRET assay
Summary of the method: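 TR-FRET competition using tandem bromodomain construct; displacement of a tetra-acetylated biotinylated peptide measured, IC50 reported.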
Target sequence in this assay (P25440 whole entry): as the sequence (P25440 whole entry, looked up) above

[11] = target: T2, Bromodomain-containing protein 3; assay: Inhibition of His6-tagged BRD3 expressed in Escherichia coli assessed as inhibition of binding to SGRG-K(Ac)-GG-K(Ac)-GLG-K(Ac)-GGA-K(Ac)-RHGSGSK-biotin after 1 hr by TR-FRET assay
Target sequence in this assay (Q15059 whole entry): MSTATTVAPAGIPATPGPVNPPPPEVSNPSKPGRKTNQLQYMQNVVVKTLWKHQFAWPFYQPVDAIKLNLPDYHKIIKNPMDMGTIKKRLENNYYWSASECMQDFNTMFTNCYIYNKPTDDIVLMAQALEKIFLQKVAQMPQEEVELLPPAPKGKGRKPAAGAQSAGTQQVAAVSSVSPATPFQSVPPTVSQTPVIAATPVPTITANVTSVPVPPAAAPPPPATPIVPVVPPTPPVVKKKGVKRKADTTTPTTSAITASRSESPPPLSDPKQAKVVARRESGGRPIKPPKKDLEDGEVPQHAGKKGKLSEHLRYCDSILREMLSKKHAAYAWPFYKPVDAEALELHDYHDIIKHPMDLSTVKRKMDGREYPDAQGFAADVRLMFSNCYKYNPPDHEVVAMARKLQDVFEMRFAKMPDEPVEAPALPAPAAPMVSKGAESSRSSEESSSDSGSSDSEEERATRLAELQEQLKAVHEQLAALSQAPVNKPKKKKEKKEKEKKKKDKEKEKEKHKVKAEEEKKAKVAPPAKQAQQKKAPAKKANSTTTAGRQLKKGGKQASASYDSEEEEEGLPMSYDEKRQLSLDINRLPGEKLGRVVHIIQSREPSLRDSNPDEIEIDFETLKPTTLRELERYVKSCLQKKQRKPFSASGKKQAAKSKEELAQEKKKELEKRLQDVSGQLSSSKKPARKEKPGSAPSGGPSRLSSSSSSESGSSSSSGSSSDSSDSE

[12] = target: T1, Bromodomain-containing protein 4; assay: Binding affinity to His6-tagged BRD4 expressed in Escherichia coli by surface plasmon resonance assay
Summary of the method: (§2)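 SPR with tandem bromodomain (BRD2-BD12 or BRD4-BD12) amine-coupled to CM5 chip after EDC/NHS activation; protein 0.1−2 mg/mL in NaAc pH 4.5−5.5, >5 kRU immobilized, ethanolamine-blocked. Running buffer 50 mM HEPES pH 7.5, 150 mM NaCl.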

[13] = target: T3, Bromodomain-containing protein 2; assay: Binding affinity to His6-tagged BRD2 expressed in Escherichia coli by surface plasmon resonance assay; summary of the method: as §2
[14] = target: T1, Bromodomain-containing protein 4; assay: Inhibition of His6-tagged BRD4-BD12 expressed in Escherichia coli assessed as inhibition of binding to SGRG-K(Ac)-GG-K(Ac)-GLG-K(Ac)-GGA-K(Ac)-RHGSGSK-biotin after 1 hr by TR-FRET assay

| ΔTm [1] [°C] | ΔTm [2] [°C] | ΔTm [3] [°C] | ΔTm [4] [°C] | ΔTm [5] [°C] | ΔTm [6] [°C] | pIC50 [9] | pIC50 [10] | pIC50 [11] | pKd [12] | RUmax [12] [%] | pKd [13] | RUmax [13] [%] | pIC50 [14] | Compound | pIC50 [7] | pIC50 ([8]; read-out: IC50) | IC50 ([8]; read-out: pIC50 (converted)) [nM] |
| --- | --- | --- | --- | --- | --- | --- | --- | --- | --- | --- | --- | --- | --- | --- | --- | --- | --- |
| 2 | 2 | 2 | 1 | < 1 | 5 | 5.30 | – | – | – | – | – | – | – | Cc1ccc(-c2c(C)noc2C)cc1S(=O)(=O)NC1CCCC1 | 5.51 | 6.70 | 126 |
| 2 | 2 | 2 | 1 | < 1 | 5 | – | 5.82 | 5.96 | 5.56 | 25 | 5.50 | 34 | 5.59 | Cc1noc(C)c1-c1ccc(OCCCN2CCOCC2)c(S(=O)(=O)NC2CCCC2)c1 | – | – | – |

— ChEMBL document CHEMBL2176978, “Fragment-based discovery of bromodomain inhibitors part 2: optimization of phenylisoxazole sulfonamides” (J Med Chem, 2012)
